{
  "source": "ChEMBL document CHEMBL4513216",
  "about": "“Probing the Open Global Health Chemical Diversity Library for Multistage-Active Starting Points for Next-Generation Antimalarials” (ACS Infect Dis, 2020)",
  "data": [
    {"experiment": "Toxicity liver stage against HepG2, at 10uM", "assay_type": "cell-based", "design": "test concentration 10 uM, cell line HepG2-A16-CD81EGFP", "conditions": "human, HepG2-A16-CD81EGFP cells; read-out: INHIBITION", "method_in_brief": "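Uninfected HepG2-A16-CD81EGFP cells, 3 × 10^3 per well, 1536-well, plated on prespotted compound at 10 μM final, parasite-free screening media added to match infected plates; puromycin 10 μM positive, DMSO 0.5% negative; run in parallel with 48 h PbLuc assay at 37 °C, 5% CO2; viability by CellTiter-Glo luminescence, normalized to controls.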", "units": {"cytotoxicity at 10 µM": "%"}, "values": [
      {"smiles": "CC(C)(O)c1cc(CC2(NCc3ccccc3Cl)COC2)no1", "cytotoxicity at 10 µM": 2.63},
      {"smiles": "CCCC(O)CN1CCC(=O)N(CCOC)Cc2ccccc21", "note": "(stereo not given)", "cytotoxicity at 10 µM": 3.23},
      {"smiles": "COC(=O)CCn1ccc(=O)c2cc(F)ccc21", "cytotoxicity at 10 µM": 0.409},
      {"smiles": "Cc1cnc2n(c1=O)C(CC(=O)NCc1ccccc1Cl)CS2", "note": "(stereo not given)", "cytotoxicity at 10 µM": -7.86},
      {"smiles": "O=S(=O)(NCCNc1cc(-n2cccc2)ncn1)c1cccs1", "cytotoxicity at 10 µM": -0.582},
      {"smiles": "CC(C)N(C)[C@@H]1CCN(Cc2ccco2)[C@H]1Cc1ccccc1", "cytotoxicity at 10 µM": -7.92},
      {"smiles": "Cc1occc1C(=O)N1C[C@@H]2CN(S(C)(=O)=O)CCO[C@@H]2C1", "cytotoxicity at 10 µM": -2.63},
      {"smiles": "CC(C)CCN1C2(CCN(C(=O)C3(C)CC3)C2)c2ccccc2S1(=O)=O", "note": "(stereo not given)", "cytotoxicity at 10 µM": -7.42},
      {"smiles": "COCCNC(=O)c1cc2c(s1)CCN2S(C)(=O)=O", "cytotoxicity at 10 µM": -5.05},
      {"smiles": "Cc1c(C)n(CC(O)CN2CCC(O)CC2)c2c(Cl)cccc12", "note": "(stereo not given)", "cytotoxicity at 10 µM": -13.9},
      {"smiles": "O=C(NCC1CC1)C1=NOC2(CCN(Cc3ccc4c(c3)OCO4)C2)C1", "note": "(stereo not given)", "cytotoxicity at 10 µM": -12.1},
      {"smiles": "CN1C(=O)C(c2cccnc2)CC12CCN(C(=O)c1cccn1C)CC2", "note": "(stereo not given)", "cytotoxicity at 10 µM": -16.4},
      {"smiles": "Cc1noc([C@@H]2C[C@H]3OCC[C@H]3N(S(C)(=O)=O)C2)n1", "cytotoxicity at 10 µM": -9.67},
      {"smiles": "CC(C)CNC(=O)c1nn(C)c(NC(=O)Cc2ccccc2)c1F", "cytotoxicity at 10 µM": -3.22},
      {"smiles": "CCn1cc(NC(=O)C(C)n2ncc(Cl)c2C)c(C(=O)OC)n1", "note": "(stereo not given)", "cytotoxicity at 10 µM": 7.19},
      {"smiles": "Cc1cc(O)n(-c2ccc3nnc(C)n3n2)n1", "cytotoxicity at 10 µM": 9.24},
      {"smiles": "CNC(=O)CCc1cc(C2CCCN2S(C)(=O)=O)nc(C)n1", "note": "(stereo not given)", "cytotoxicity at 10 µM": -0.0612},
      {"smiles": "CC(=O)N[C@H]1CCO[C@@H](c2cccc(NC(=O)c3cccc(F)c3)c2)C1", "cytotoxicity at 10 µM": 8.75},
      {"smiles": "Cc1ccccc1S(=O)(=O)N[C@@H]1CC[C@@H](N2CCNC(=O)C2)[C@@H]1O", "cytotoxicity at 10 µM": 4.29},
      {"smiles": "CN(Cc1nnc(C2CC2)o1)Cc1ccccc1-c1ccccc1", "cytotoxicity at 10 µM": 4.59},
      {"smiles": "NC(=O)CNC(c1ccccc1)c1ccccc1", "cytotoxicity at 10 µM": -10.5},
      {"smiles": "Cc1cc(NC(=O)CNC2CCc3ncnn3C2)on1", "note": "(stereo not given)", "cytotoxicity at 10 µM": 6.47},
      {"smiles": "CNC(=O)N1CCOC(C)(c2cnn(C)c2)C1", "note": "(stereo not given)", "cytotoxicity at 10 µM": -0.717},
      {"smiles": "Cc1nnc(N2CCc3cnc(C(C)C)nc3C2)c(C#N)c1C", "cytotoxicity at 10 µM": -143},
      {"smiles": "CCCNC(=O)CCC(=O)Nc1cc2sc(C)nc2cc1OC", "cytotoxicity at 10 µM": 4.55},
      {"smiles": "CCC(C)N(C)C(=O)Nc1ccc(N2CCSCC2)cc1C", "note": "(stereo not given)", "cytotoxicity at 10 µM": -12.5},
      {"smiles": "Cc1sc(-c2ccco2)nc1C(=O)N(CC1CCOC1)C1CC1", "note": "(stereo not given)", "cytotoxicity at 10 µM": 0.714},
      {"smiles": "Cc1nc(-c2ccco2)ccc1C(=O)NCCC(=O)N1CCCCC1", "cytotoxicity at 10 µM": -1.33},
      {"smiles": "COc1ccc(OC)c(CCC(=O)Nc2cc(C)n[nH]2)c1", "cytotoxicity at 10 µM": 7.3},
      {"smiles": "O=C(NCCCN1CCC(OC2CCCCC2)CC1)C1CCCC1", "cytotoxicity at 10 µM": 2.24},
      {"smiles": "CN1CCN(CC(NCc2cccc(O)c2)c2ccccc2)CC1", "note": "(stereo not given)", "cytotoxicity at 10 µM": -3.89},
      {"smiles": "Cc1cc(C)n(-c2cncc(NCCC(=O)NC(C)C)n2)n1", "cytotoxicity at 10 µM": 1.06},
      {"smiles": "O=C(C1SCCc2sccc21)N1CC(O)C1", "note": "(stereo not given)", "cytotoxicity at 10 µM": 9.22},
      {"smiles": "c1nc(N2CCCCC2Cn2cncn2)c2sccc2n1", "note": "(stereo not given)", "cytotoxicity at 10 µM": 9.43},
      {"smiles": "Cc1cc(NS(=O)(=O)c2cccs2)ccc1-n1cccc1C(=O)O", "cytotoxicity at 10 µM": -2.68},
      {"smiles": "COCCn1nc(C(=O)N(C)Cc2cccnc2)ccc1=O", "cytotoxicity at 10 µM": -144},
      {"smiles": "N#Cc1c(Cl)nsc1N1CCN(CC2CCCCC2)CC1", "cytotoxicity at 10 µM": -8.67},
      {"smiles": "CC1CN(C)CCN1C(=O)Nc1nc(-c2ccc[nH]2)cs1", "note": "(stereo not given)", "cytotoxicity at 10 µM": -1.94},
      {"smiles": "O=C(Cn1cc(-n2cccc2)cn1)NCC(F)(F)F", "cytotoxicity at 10 µM": 16},
      {"smiles": "COc1ccc(-c2nc(C3(NC(=O)OC(C)(C)C)CCC3)no2)cn1", "cytotoxicity at 10 µM": 12.5},
      {"smiles": "CC(=O)N1CC[C@@H]2O[C@@H](COCc3csc(C)n3)CC[C@@H]21", "cytotoxicity at 10 µM": -71.7},
      {"smiles": "Cc1noc([C@H]2C[C@H]3OCC[C@H]3N(Cc3ccncc3)C2)n1", "cytotoxicity at 10 µM": -74.7},
      {"smiles": "CNC(=O)[C@@]12CCO[C@@H]1CCN(S(=O)(=O)c1ccccc1C)C2", "cytotoxicity at 10 µM": -72.8},
      {"smiles": "CC(=O)N1CCC2(CCN(C(=O)c3ccc(F)c(C(F)(F)F)c3)CC2)C1", "cytotoxicity at 10 µM": -80.4},
      {"smiles": "c1cnc(OCc2nnc3n2CCN(CC2CCOCC2)C3)nc1", "cytotoxicity at 10 µM": 4.95},
      {"smiles": "Cc1ccc(N2CCC3(CCN(C(=O)c4ccsc4)CC3)C2)nn1", "cytotoxicity at 10 µM": 4},
      {"smiles": "CNC(=O)CC1CC2(CCN(S(C)(=O)=O)CC2)c2ccccc21", "note": "(stereo not given)", "cytotoxicity at 10 µM": 5.75},
      {"smiles": "CCn1ccnc1C1CCN(C(=O)C(O)c2ccc(Cl)cc2)CC1", "note": "(stereo not given)", "cytotoxicity at 10 µM": -0.65},
      {"smiles": "Cn1nccc1C(=O)N1CCCC1c1ccc(C(=O)N2CCOCC2)s1", "note": "(stereo not given)", "cytotoxicity at 10 µM": -145},
      {"smiles": "COc1ccc(-c2cc(C3CCOC3)c(C#N)c(N)n2)cn1", "note": "(stereo not given)", "cytotoxicity at 10 µM": 10.2},
      {"smiles": "Cc1c(CNCCCOc2cccnc2)c2ccccc2n1CC(N)=O", "cytotoxicity at 10 µM": -145},
      {"smiles": "Cc1nc(CN2CCN(C(=O)C(c3ccccc3C)N(C)C)CC2)no1", "note": "(stereo not given)", "cytotoxicity at 10 µM": 1.06},
      {"smiles": "O=C1OCCN1CCNC(=O)C1(N2CCCCC2)Cc2ccccc2C1", "cytotoxicity at 10 µM": -6.77},
      {"smiles": "CCCc1cc(C(=O)N2C[C@H]3CC=C(C)C[C@H]3C2)ccn1", "cytotoxicity at 10 µM": 0.782},
      {"smiles": "Cc1nccnc1-n1c(COCC(=O)O)nc2c(C)cccc21", "cytotoxicity at 10 µM": -6.29},
      {"smiles": "CCCN1CCN(Cc2cc3cc(OCC)ccc3[nH]c2=O)CC1", "cytotoxicity at 10 µM": -9.91},
      {"smiles": "CCOCCn1c(=O)n(CCC=C(C)C)c2cc(C(=O)O)cnc21", "cytotoxicity at 10 µM": -2.85},
      {"smiles": "CC(C)N1CCCC2(CCN(C(=O)CCCn3ccnc3)C2)C1=O", "note": "(stereo not given)", "cytotoxicity at 10 µM": -6.43},
      {"smiles": "Cc1[nH]c(=O)[nH]c(=O)c1CN1CCCC(CCc2c(F)cccc2F)C1", "note": "(stereo not given)", "cytotoxicity at 10 µM": -7.32},
      {"smiles": "CNC(=O)c1cccc(CNC(=O)C2CC(=O)N(CCN(C)C)C2)c1", "note": "(stereo not given)", "cytotoxicity at 10 µM": 1.01},
      {"smiles": "COc1ccc2c(c1)CCN(CCC(=O)NC1CCCCC1)CC2", "cytotoxicity at 10 µM": -11.4},
      {"smiles": "CN(C)c1nc2c(c(=O)[nH]1)CCN(C(=O)c1cccc3nccnc13)C2", "cytotoxicity at 10 µM": -10.7},
      {"smiles": "CNc1cncc(C2CCCN2C(=O)c2ccc3oc(C)cc3c2)n1", "note": "(stereo not given)", "cytotoxicity at 10 µM": 4.52},
      {"smiles": "O=C(Nc1ccc(CCN2CCOCC2)cc1)C1CC1", "cytotoxicity at 10 µM": -10.9},
      {"smiles": "CC(C)c1nnc2n1CCN(C(=O)c1cc(Cl)c[nH]1)C2", "cytotoxicity at 10 µM": -11.4},
      {"smiles": "Cc1ccc(C(=O)N2CCCN(Cc3cccs3)CC2)n1C", "cytotoxicity at 10 µM": -0.926},
      {"smiles": "CN(Cc1ccsc1)C(=O)c1ccc2c(c1)NC(=O)CO2", "cytotoxicity at 10 µM": -12.8},
      {"smiles": "CCS(=O)(=O)N(C)CC(=O)Nc1ccc(Br)cn1", "cytotoxicity at 10 µM": -0.0481},
      {"smiles": "Cc1cc(NC(=O)CN2CCCC2c2noc(C(C)C)n2)n(C)n1", "note": "(stereo not given)", "cytotoxicity at 10 µM": 4.64},
      {"smiles": "O=C(c1cc(F)ccc1F)C1CCN(C(=O)c2ccccn2)CC1", "cytotoxicity at 10 µM": 2.6},
      {"smiles": "CN(C)c1ncc(-c2ccc(C(N)=O)cc2)c(C2CCNC2)n1", "note": "(stereo not given)", "cytotoxicity at 10 µM": -0.892},
      {"smiles": "Cc1nc(CN2CCc3ncnc(-c4ccccc4)c3CC2)cs1", "cytotoxicity at 10 µM": -81.1},
      {"smiles": "CN(C)CCN1CCOCC12CCN(C(=O)C1CC1)CC2", "cytotoxicity at 10 µM": -7.45},
      {"smiles": "Cc1ccc(N2CCC3(CC2)COCCN(c2nccs2)C3)nn1", "cytotoxicity at 10 µM": -107},
      {"smiles": "CC(=O)N1CC(=O)N(c2ccccc2)CC12CCN(Cc1cccs1)C2", "note": "(stereo not given)", "cytotoxicity at 10 µM": -11.1},
      {"smiles": "CCO[C@H]1CN(CC2CC2)[C@@H]2CCCO[C@H]12", "cytotoxicity at 10 µM": -105},
      {"smiles": "CN(C)C[C@]12COC[C@H]1CN(C(=O)CCc1ccccc1)C2", "cytotoxicity at 10 µM": -1.89},
      {"smiles": "O=C(NC[C@]12COC[C@H]1CN(Cc1ccncc1)C2)c1ccno1", "cytotoxicity at 10 µM": -72.1},
      {"smiles": "c1ccc(-c2ccc3nc(C4CCN(CC5CC5)CC4)nn3c2)cc1", "cytotoxicity at 10 µM": -7.32},
      {"smiles": "CN(C)CCNC(=O)[C@H]1C[C@H]2CN(C(=O)NC3CCCC3)C[C@@H]1O2", "cytotoxicity at 10 µM": -4.2}
    ]}
  ]
}
